Reference: ChEMBL document CHEMBL3864184, “Optimization of Highly Kinase Selective Bis-anilino Pyrimidine PAK1 Inhibitors” (ACS Med Chem Lett, 2016)
Blank lines part the entries; values can stand above or below the molecule they belong to. Active and inactive are the calls of the source. No cut-off for these calls is given here.

Experiments:
[1] = Distribution coefficient, logD of the compound; assay type: physicochemical; settings: octanol/water
[2] = Intrinsic clearance in rat hepatocytes assessed per million cells; assay type: ADME, cell-based, Hepatocyte; settings: read-out: CLH
[3] = Volume of distribution at steady state in mouse at 0.5 mg/kg, iv or 100 mg/kg, po; assay type: ADME, organism-based; settings: in vivo, read-out: Vdss
[4] = Clearance in mouse at 0.5 mg/kg, iv; assay type: ADME, organism-based; settings: in vivo
[5] = Half life in mouse at 0.5 mg/kg, iv; assay type: ADME, organism-based; settings: in vivo
[6] = Unbound fraction in mouse plasma at 0.5 mg/kg, iv or 100 mg/kg, po; assay type: ADME, organism-based
Mus musculus = assay: Acute toxicity in mouse at 100 mg/kg, po; assay type: organism-based; settings: in vivo
Outline: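 Observed for visible signs of toxicity during a mouse pharmacokinetic study after an oral 100 mg/Kg dose. This was not a maximum tolerated dose study.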

[7] = Cmax in mouse at 100 mg/kg, po; assay type: ADME, organism-based; parameters: dose 100 mg/kg, route oral; settings: in vivo
[8] = target: T1, Muscarinic acetylcholine receptor M1 (Homo sapiens) (UniProt P11229); assay: Activity at muscarinic acetylcholine receptor M1 (unknown origin) at <1 uM
T1 sequence (whole entry): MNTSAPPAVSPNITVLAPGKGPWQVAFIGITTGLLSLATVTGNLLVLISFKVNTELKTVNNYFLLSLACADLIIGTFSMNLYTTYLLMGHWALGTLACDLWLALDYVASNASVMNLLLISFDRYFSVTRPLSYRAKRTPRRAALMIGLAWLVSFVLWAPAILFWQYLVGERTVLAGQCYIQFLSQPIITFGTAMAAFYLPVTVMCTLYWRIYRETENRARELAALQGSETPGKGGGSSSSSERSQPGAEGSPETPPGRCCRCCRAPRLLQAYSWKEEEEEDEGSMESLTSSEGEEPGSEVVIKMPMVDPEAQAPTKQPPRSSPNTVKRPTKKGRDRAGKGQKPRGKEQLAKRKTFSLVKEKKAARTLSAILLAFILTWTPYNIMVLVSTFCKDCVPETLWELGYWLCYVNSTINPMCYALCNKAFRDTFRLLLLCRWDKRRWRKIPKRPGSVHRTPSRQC

[9] = target: T2, Protein kinase C theta type (Homo sapiens, UniProt Q04759); assay: Inhibition of human PKCtheta at 100 nM
[10] = target: T3, Tyrosine-protein kinase Fyn (Homo sapiens, UniProt P06241); assay: Inhibition of N-Terminal His6-tagged full length recombinant human FYN expressed in baculovirus expression system at 100 nM
Target sequence in this assay (P06241 2-537 limits assumed): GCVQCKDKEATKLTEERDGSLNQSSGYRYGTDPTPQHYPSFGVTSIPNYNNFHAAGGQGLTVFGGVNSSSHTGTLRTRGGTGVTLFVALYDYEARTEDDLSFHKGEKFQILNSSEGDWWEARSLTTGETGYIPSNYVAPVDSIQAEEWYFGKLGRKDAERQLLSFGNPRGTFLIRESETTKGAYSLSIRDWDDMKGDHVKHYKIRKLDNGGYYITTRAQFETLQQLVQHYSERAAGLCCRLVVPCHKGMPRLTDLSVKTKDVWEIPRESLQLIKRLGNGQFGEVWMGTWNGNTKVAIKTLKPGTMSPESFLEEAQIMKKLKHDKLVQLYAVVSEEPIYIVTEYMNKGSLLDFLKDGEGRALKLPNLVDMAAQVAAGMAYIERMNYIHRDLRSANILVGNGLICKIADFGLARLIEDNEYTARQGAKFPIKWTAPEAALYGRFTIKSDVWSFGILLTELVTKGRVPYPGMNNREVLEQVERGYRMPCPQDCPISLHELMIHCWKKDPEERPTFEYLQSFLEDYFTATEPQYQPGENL

[11] = target: T4, Muscarinic acetylcholine receptor M2 (Homo sapiens) (UniProt P08172); assay: Activity at muscarinic acetylcholine receptor M2 (unknown origin) at <1 uM
T4 sequence (whole entry): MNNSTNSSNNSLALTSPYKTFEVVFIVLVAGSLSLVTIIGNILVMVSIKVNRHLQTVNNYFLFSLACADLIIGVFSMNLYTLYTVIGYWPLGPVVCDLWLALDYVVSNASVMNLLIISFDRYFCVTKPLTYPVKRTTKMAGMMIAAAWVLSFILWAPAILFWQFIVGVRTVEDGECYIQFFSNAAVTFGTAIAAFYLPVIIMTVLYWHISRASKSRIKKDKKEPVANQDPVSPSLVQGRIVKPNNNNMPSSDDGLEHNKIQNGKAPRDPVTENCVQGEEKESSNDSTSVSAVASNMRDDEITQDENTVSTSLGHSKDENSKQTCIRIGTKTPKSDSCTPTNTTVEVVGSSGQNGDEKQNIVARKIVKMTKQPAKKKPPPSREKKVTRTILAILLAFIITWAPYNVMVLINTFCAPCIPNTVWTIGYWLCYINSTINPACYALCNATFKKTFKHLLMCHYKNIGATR

[12] = target: T5, Tyrosine-protein kinase Lck (Homo sapiens, UniProt P06239); settings: Sf21, 100 nM
Target sequence in this assay (P06239 2-509 limits assumed): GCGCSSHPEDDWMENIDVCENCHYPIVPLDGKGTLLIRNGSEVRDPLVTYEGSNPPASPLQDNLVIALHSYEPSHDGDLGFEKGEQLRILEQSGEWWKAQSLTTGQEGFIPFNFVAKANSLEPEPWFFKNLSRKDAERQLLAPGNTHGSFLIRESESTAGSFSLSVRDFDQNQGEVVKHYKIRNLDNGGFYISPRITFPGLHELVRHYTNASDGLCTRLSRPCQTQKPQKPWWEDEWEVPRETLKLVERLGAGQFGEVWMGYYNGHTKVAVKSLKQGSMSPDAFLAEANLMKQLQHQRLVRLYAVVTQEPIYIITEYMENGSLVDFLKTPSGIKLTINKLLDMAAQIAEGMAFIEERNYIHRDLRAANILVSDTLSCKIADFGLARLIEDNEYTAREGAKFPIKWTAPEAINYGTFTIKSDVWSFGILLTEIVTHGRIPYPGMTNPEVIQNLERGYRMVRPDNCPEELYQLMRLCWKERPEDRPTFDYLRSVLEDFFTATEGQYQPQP

[13] = target: T6, 5-hydroxytryptamine receptor 2C (Homo sapiens) (UniProt P28335); assay: Activity at 5HT2C receptor (unknown origin) at <1 uM
T6 sequence (whole entry): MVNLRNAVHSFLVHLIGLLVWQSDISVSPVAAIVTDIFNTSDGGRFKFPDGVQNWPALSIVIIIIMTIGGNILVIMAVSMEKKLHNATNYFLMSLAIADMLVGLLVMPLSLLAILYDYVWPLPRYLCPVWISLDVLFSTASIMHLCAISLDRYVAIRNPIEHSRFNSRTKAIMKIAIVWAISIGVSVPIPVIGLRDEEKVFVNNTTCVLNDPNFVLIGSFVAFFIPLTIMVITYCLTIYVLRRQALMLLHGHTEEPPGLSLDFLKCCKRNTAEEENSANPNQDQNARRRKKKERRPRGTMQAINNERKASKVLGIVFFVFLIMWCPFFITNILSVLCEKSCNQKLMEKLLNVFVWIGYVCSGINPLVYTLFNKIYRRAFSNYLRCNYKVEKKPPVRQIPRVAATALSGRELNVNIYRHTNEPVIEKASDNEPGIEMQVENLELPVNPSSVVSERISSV

[14] = target: T7, Muscarinic acetylcholine receptor M5 (Homo sapiens) (UniProt P08912); assay: Activity at muscarinic acetylcholine receptor M5 (unknown origin) at <1 uM
T7 sequence (whole entry): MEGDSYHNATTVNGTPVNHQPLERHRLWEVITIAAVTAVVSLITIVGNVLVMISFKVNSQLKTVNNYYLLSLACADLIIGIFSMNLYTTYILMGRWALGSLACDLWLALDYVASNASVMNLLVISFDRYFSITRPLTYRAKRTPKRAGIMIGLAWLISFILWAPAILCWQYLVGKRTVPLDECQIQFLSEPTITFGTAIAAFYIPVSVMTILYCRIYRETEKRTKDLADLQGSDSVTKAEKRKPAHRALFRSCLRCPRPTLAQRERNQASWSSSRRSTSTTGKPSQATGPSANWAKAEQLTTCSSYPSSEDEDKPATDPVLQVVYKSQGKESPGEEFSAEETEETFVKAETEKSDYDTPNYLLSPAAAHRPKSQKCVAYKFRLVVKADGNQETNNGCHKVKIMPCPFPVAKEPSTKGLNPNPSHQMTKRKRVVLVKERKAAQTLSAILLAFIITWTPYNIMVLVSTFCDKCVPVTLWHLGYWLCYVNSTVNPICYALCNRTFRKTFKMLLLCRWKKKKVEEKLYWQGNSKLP

[15] = target: D(3) dopamine receptor (Homo sapiens) (UniProt P35462); assay: Activity at dopamine receptor D3 (unknown origin) at <1 uM
Chain of D(3) dopamine receptor (Homo sapiens) (P35462 whole entry): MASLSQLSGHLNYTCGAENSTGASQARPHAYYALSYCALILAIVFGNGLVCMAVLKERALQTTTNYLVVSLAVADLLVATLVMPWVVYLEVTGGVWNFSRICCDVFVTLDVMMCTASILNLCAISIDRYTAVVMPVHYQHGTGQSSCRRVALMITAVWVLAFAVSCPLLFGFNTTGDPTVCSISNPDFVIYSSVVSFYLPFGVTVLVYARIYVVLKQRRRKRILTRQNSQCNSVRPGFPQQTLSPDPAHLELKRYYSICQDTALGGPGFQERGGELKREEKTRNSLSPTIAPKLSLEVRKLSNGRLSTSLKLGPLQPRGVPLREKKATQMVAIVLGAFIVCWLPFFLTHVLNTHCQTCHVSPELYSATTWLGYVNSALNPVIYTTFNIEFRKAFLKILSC

[16] = target: T8, Serine/threonine-protein kinase PAK 2 (Homo sapiens, UniProt Q13177)
T8 sequence (Q13177 whole entry): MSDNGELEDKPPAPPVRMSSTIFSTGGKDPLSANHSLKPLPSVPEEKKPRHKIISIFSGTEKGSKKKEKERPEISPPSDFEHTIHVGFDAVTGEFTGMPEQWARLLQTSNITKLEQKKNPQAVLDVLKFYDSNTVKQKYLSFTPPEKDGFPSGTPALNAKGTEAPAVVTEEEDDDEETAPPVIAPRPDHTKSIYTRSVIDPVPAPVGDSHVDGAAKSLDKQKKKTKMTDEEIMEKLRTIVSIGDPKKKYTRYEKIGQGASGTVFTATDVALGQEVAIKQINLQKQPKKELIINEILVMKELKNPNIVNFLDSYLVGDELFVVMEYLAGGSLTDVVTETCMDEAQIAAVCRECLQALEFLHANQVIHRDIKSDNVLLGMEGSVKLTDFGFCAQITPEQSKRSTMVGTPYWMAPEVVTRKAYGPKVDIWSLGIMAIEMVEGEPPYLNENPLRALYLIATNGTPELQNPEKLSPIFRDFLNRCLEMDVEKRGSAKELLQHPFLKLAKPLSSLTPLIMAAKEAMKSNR

[17] = target: Sodium-dependent dopamine transporter (Homo sapiens) (UniProt Q01959); assay: Activity at dopamine transporter (unknown origin) at <1 uM
Chain of Sodium-dependent dopamine transporter (Homo sapiens) (Q01959 whole entry): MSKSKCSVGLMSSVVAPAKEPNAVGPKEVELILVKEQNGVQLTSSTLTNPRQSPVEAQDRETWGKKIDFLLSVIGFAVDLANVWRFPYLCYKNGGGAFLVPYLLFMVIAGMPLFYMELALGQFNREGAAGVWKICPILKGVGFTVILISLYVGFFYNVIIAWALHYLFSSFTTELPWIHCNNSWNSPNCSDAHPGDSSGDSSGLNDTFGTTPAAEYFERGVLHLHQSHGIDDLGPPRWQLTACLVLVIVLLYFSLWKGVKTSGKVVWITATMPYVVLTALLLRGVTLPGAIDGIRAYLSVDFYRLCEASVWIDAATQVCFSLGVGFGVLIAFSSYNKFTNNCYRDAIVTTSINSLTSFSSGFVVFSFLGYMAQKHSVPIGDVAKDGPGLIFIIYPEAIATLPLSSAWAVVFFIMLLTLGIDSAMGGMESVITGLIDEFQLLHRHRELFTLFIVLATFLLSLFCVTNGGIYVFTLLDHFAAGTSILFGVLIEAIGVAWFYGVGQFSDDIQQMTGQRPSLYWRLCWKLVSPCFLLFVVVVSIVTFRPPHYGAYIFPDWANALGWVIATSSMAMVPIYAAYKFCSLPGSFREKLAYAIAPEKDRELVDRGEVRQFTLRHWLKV

[18] = target: T9, Tyrosine-protein kinase Yes (Homo sapiens, UniProt P07947); settings: 100 nM
[19] = target: T10, Tyrosine-protein kinase Lyn (Homo sapiens, UniProt P07948); assay: Inhibition of N-terminal his6-tagged recombinant full-length human LYN expressed in baculovirus infected Sf21 cells
[20] = target: T11, Proto-oncogene tyrosine-protein kinase Src (Homo sapiens, UniProt P12931); assay: Inhibition of N-terminal His6-tagged recombinant human Src (1 to 530 residues) expressed in baculovirus infected sf21 cells
T11 sequence (P12931 2-536 limits assumed): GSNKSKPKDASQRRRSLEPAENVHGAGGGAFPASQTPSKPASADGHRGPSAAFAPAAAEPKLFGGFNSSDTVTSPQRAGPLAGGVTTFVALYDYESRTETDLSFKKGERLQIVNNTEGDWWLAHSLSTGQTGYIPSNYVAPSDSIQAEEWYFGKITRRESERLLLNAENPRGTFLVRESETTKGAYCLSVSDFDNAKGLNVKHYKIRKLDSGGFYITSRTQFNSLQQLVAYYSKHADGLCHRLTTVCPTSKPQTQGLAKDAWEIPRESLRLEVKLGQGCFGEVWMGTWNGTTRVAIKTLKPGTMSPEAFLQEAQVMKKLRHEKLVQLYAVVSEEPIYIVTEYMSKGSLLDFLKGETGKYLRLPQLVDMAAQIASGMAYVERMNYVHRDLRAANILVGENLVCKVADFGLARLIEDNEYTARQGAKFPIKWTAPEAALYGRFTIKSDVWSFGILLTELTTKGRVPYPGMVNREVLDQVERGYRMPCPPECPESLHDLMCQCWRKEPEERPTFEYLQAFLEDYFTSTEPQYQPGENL

[21] = target: T10, Tyrosine-protein kinase Lyn; assay: Inhibition of N-terminal his6-tagged recombinant full-length human LYN expressed in baculovirus infected Sf21 cells at 100 nM
Homo sapiens = species: Homo sapiens; assay: Activity at CaV-L (unknown origin) at <1 uM
[22] = target: T12, Alpha-2C adrenergic receptor (Homo sapiens) (UniProt P18825); assay: Activity at alpha-2C adrenergic receptor (unknown origin) at <1 uM
T12 sequence (whole entry): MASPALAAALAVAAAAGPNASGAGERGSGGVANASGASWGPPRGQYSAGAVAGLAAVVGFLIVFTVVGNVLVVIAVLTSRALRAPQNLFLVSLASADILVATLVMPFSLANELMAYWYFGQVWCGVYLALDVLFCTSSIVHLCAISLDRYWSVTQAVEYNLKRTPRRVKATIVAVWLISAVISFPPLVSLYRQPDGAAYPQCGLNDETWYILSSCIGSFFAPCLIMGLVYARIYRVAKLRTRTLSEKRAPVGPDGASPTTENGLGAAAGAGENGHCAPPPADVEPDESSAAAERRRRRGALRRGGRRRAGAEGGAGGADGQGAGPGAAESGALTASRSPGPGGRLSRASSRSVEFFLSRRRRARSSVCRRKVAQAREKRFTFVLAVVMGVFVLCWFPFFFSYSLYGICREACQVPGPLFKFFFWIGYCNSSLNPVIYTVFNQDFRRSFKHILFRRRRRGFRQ

[23] = target: PAK2 (serine/threonine-protein kinase PAK 2) (Homo sapiens, UniProt Q13177); assay: Inhibition of N-terminal 6His-tagged recombinant human PAK2 (3-end residues) expressed in expressed in Escherichia coli at 100 nM
Chain of PAK2 (serine/threonine-protein kinase PAK 2) (Q13177 whole entry): as the sequence (Q13177 whole entry) above

[24] = target: T3, Tyrosine-protein kinase Fyn; assay: Inhibition of N-Terminal His6-tagged full length recombinant human FYN expressed in baculovirus expression system
Target sequence in this assay (P06241 whole entry): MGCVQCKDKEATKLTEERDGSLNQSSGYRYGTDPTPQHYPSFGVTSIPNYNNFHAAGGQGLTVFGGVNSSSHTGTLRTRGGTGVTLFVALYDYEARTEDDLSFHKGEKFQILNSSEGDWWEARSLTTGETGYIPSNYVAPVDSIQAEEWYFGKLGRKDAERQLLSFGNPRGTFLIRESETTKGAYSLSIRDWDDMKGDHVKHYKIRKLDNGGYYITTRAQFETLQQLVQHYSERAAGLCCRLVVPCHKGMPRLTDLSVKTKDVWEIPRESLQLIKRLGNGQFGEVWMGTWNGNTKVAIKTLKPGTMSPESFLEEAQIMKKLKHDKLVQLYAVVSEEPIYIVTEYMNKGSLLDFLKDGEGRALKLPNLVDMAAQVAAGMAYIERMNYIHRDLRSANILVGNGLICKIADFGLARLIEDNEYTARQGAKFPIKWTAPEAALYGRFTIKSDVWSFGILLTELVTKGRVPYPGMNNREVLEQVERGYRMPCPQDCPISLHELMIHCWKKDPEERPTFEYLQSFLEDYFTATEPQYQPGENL

[25] = target: T5, Tyrosine-protein kinase Lck; assay: Inhibition of N-terminal 6His-tagged full length recombinant human LCK expressed in baculovirus expression system
Target sequence in this assay (P06239 whole entry): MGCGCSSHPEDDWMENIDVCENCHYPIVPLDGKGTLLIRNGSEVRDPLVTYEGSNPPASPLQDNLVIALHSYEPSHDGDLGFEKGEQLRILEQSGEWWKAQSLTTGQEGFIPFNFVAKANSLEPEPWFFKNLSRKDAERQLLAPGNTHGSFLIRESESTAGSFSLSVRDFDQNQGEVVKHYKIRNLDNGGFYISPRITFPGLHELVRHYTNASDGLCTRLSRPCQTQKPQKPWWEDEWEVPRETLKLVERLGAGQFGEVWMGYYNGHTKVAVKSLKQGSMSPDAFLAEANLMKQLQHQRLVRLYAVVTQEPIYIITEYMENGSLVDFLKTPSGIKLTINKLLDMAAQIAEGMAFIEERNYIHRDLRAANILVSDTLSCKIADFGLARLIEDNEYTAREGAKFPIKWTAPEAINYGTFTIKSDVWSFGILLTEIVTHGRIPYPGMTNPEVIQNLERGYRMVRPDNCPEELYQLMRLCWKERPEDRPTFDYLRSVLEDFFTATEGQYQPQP

[26] = target: T9, Tyrosine-protein kinase Yes; assay: Inhibition of N-terminal 6His-tagged full length recombinant human YES expressed in baculovirus expression system
[27] = target: 5-hydroxytryptamine receptor 2B (Homo sapiens) (UniProt P41595); assay: Activity at 5HT2B receptor (unknown origin) at <1 uM
Chain of 5-hydroxytryptamine receptor 2B (Homo sapiens) (P41595 whole entry): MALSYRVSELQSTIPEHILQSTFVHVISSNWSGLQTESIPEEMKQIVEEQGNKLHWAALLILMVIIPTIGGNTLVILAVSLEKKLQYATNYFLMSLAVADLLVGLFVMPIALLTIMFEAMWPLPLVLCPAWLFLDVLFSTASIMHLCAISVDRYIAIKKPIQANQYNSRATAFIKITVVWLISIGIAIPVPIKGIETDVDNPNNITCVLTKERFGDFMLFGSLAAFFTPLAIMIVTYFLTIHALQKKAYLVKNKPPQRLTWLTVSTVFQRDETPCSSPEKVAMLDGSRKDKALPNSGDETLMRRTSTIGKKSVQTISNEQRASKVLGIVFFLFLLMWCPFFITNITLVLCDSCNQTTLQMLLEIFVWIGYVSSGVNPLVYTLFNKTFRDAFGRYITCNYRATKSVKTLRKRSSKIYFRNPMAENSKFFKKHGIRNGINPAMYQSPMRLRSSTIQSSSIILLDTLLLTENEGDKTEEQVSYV

[28] = target: T2, Protein kinase C theta type; assay: Inhibition of C-terminal 6His-tagged recombinant full length human PKCtheta expressed in fall armyworm Sf21 cells
[29] = target: T8, Serine/threonine-protein kinase PAK 2; remark: listed apart in the source
[30] = target: T11, Proto-oncogene tyrosine-protein kinase Src; assay: Inhibition of N-terminal His6-tagged recombinant human Src (1 to 530 residues) expressed in baculovirus infected sf21 cells at 100 nM
[31] = target: T13, Alpha-1B adrenergic receptor (Homo sapiens) (UniProt P35368); assay: Activity at alpha-1B adrenergic receptor (unknown origin) at <1 uM
T13 sequence (whole entry): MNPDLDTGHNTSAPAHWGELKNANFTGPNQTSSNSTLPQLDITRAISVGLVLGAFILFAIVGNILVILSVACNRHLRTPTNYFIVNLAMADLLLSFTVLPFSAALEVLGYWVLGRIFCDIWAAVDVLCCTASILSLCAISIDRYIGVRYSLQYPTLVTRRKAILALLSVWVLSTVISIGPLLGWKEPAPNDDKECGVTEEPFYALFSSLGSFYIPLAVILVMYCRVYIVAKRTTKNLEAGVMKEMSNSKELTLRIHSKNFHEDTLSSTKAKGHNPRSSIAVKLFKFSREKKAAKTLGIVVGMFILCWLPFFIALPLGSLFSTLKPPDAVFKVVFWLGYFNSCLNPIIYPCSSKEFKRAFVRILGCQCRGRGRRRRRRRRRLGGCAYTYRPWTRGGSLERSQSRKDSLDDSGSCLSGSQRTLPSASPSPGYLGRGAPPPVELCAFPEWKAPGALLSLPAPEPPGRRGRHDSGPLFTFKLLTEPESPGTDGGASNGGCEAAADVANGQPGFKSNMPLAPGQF

logD [1]: 3.5
SMILES: CCN(c1cc(CO)ccc1C)c1nc(Nc2ccc(N3CCN(C)CC3)c(S(=O)(=O)CC)c2)ncc1F

logD [1]: 3
SMILES: CCS(=O)(=O)c1cc(Nc2ncc(F)c(N(C)c3cc(CO)ccc3C)n2)ccc1N1CCN(C)CC1

logD [1]: 2.6
SMILES: Cc1ccc(CO)cc1N(C)c1nc(Nc2ccc(N3CCN(C)CC3)c(S(C)(=O)=O)c2)ncc1F

logD [1]: 3.7
SMILES: CN(c1cc(CO)ccc1Cl)c1nc(Nc2cc(N3CCOCC3)cc(S(C)(=O)=O)c2)ncc1F

logD [1]: 3.3
SMILES: Cc1ccc(CO)cc1N(C)c1nc(Nc2cc(N3CCOCC3)cc(S(C)(=O)=O)c2)ncc1F

Further lines, the molecule ahead of its results:

SMILES: CCn1c(=O)c(-c2ccc(-c3cncs3)cc2Cl)cc2cnc(Nc3ccc(N4CCN(C)CC4)cc3)nc21
logD [1]: > 4

SMILES: CCS(=O)(=O)c1cc(Nc2ncc(F)c(N(C)c3cc(CO)c(C)cc3C)n2)ccc1N1C[C@@H]2C[C@H]1CN2C
logD [1]: 2.5
hepatocyte CLint [2]: 11 µL/min/1e6 cells
Vd [3]: 1.4 L/kg
clearance [4]: 22 mL/min/kg
half-life [5]: 1 h
fraction unbound [6]: 0.029
Activity (Mus musculus): Non-Toxic
Cmax [7]: 7.7 µM

SMILES: CCS(=O)(=O)c1cc(Nc2ncc(F)c(N(C)c3cc(CO)c(C)cc3C)n2)ccc1N1CCN(C)CC1
logD [1]: 3.8

SMILES: CCS(=O)(=O)c1cc(Nc2ncc(F)c(N(Cc3ccccc3C#N)c3cc(CO)ccc3C)n2)ccc1N1CCN(C)CC1
Activity [8]: Active
inhibition [9]: 91%
logD [1]: 3.7
inhibition [10]: 87%
Activity [11]: Active
hepatocyte CLint [2]: 30 µL/min/1e6 cells
inhibition [12]: 83%
Activity [13]: Active
Activity [14]: Active
Activity [15]: Active
IC50 [16]: 6 nM
Activity [17]: Active
inhibition [18]: 95%
IC50 [19]: 31 nM
IC50 [20]: 93 nM
inhibition [21]: 91%
Activity (Homo sapiens): Active
Activity [22]: Active
inhibition at 0.1 µM [23]: 98%
IC50 [24]: 45 nM
IC50 [25]: 36 nM
IC50 [26]: 4 nM
Activity [27]: Active
IC50 [28]: 7 nM
Kd [29]: 0.32 nM
inhibition [30]: 86%
Activity [31]: Active
